Assay results: ChEMBL document CHEMBL1151915, “Structure-activity relationship studies of small-molecule inhibitors of Wnt response” (Bioorg Med Chem Lett, 2009)
In brackets after ≈: the same amount, converted by molar mass. Activity calls are given as the source filed them. The rule behind the calls is not given here.

How the values were obtained:
[1] = Half life in mouse hepatocytes; format: ADME, cell-based, Liver, Hepatocyte
How it was run: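 Cryopreserved murine CD1 hepatocytes (10^5 cells) incubated with 2 μM compound; reactions stopped at set time points with methanol; saline or buffer incubations served as controls.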

[2] = Half life in mouse liver S9 fraction; format: ADME, subcellular
[3] = species: Danio rerio; assay: Inhibition of fin regeneration in zebrafish; format: functional
[4] = Half life in mouse blood; format: ADME, tissue-based
How it was run: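 Compound at 2 μM incubated in whole blood from C57BL/6 mice; incubation stopped at set time points by adding methanol; saline or buffer incubations run as controls.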

Row | half-life [1] | half-life [2] | half-life [4] | SMILES | MIC [3] | inhibition [3]
1 | 60 min | – | – | O=C(Nc1ccc(F)cc1)c1ccc(N2C(=O)[C@@H]3[C@H](C2=O)[C@@H]2C=C[C@H]3C2)cc1 | – | –
2 | 20 min | 20 min | 60 min | O=C(Nc1cccc2cccnc12)c1ccc(N2C(=O)[C@@H]3[C@H](C2=O)[C@@H]2C=C[C@H]3C2)cc1 | 0.5 µM (≈ 0.205 µg/mL) | –
3 | – | – | – | O=C(Nc1ccc(F)cc1F)c1ccc(N2C(=O)[C@@H]3[C@H](C2=O)[C@@H]2C=C[C@H]3C2)cc1 | – | Active
4 | 10 min | – | – | COc1ccccc1NC(=O)c1ccc(N2C(=O)[C@@H]3[C@H](C2=O)[C@@H]2C=C[C@H]3C2)cc1 | – | –
